The MRT is the average time that molecules of a dose stay in the body. By EC50 is commonly meant the concentration at which the effect is half-maximal. As a reminder, the half-life is the time in which the quantity being followed falls by half. Higher therefore signals slow loss.

Here are results for 2 compounds from ChEMBL document CHEMBL1156009, “Eleven amino acid glucagon-like peptide-1 receptor agonists with antidiabetic activity” (J Med Chem, 2009).

Calls of active or inactive are those of the source. The calls are words filed in the database; no cut-off is given here. Square brackets hold non-standard residues; d marks the D form. Peptide text beside a SMILES is read from it. Bip(2'-Et-4'-OMe) = CCc1cc(OC)ccc1-c1ccc(C[C@H](N)C(=O)O)cc1; Bip(2'-Me) = Cc1ccccc1-c1ccc(C[C@H](N)C(=O)O)cc1; αMePhe(2,6-F2) = C[C@](N)(Cc1c(F)cccc1F)C(=O)O; Aib = CC(C)(N)C(=O)O A value given as a limit tells only on which side of the number the result lay.

Series [1] can be described thus: Mean residence time in Beagle dog at 67 ug/kg, sc by LC-MS/MS analysis. It is filed as ADME, organism-based, Canis lupus familiaris. The following applies: in vivo, 0.067 mg/kg.
Series [2] deals with Mus musculus. Kind of series: Antidiabetic activity in insulin-resistant ob/ob mouse assessed as increase in plasma insulin level at 300 nmol/kg, sc administered 30 mins before glucose infusion measured after 30 mins of glucose challenge by intraperitoneal glucose tolerance test. It is filed as functional, organism-based. The essentials: (§1)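 Male ob/ob mice, 19 weeks old, 6 per group, randomized on fed glucose and body weight. After an 18 h fast, single sc dose in 1:1 propylene glycol/20 mM sodium phosphate pH 7.4 (0.1 mL/100 g) at -30 min. 2 g/kg glucose (50%) given ip at time 0. Tail bleeds at 0, 30, 60, 120 and 180 min into K-EDTA. Glucose measured on analyzer, insulin by ultrasensitive mouse ELISA. ANOVA with Dunnett's test versus vehicle.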

Series [3] concerns the target Glucagon-like peptide 1 receptor (Homo sapiens, UniProt P43220). Kind of series: Agonist activity at human GLP1R expressed in CHO cells assessed as stimulation of intracellular [3H]cAMP accumulation after 30 mins by scintillation proximity assay. Format: functional, cell-based. The gist of the method:
(§2)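 CHO cells stably expressing human or mouse GLP-1R, grown in F-12 with 10% FBS plus Geneticin (0.4 mg/mL human, 1 mg/mL mouse), plated 2×10^4/well overnight. Half-log dilutions made in DMSO, then in DPBS with 0.1 mM IBMX and 0.05% BSA (final 1% DMSO). Cells exposed 30 min. cAMP read by SPA and converted to pmol via standard curve. Duplicates, at least three separate runs.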
Background: Changes in cAMP serve as a functional read-out for many G protein-coupled receptors.

Series [4] is described as follows: Cmax in insulin-resistant ob/ob mouse at 300 nmol/kg, sc up to 24 hrs by LC-MS/MS analysis. It is filed as ADME, organism-based. Details: dose 300 nmol/kg, route subcutaneous. The conditions noted are these: in vivo. The essentials:
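ob/ob mice dosed sc at 300 nmol/kg in 1:1 propylene glycol/20 mM sodium phosphate pH 7.4. Plasma sampled at 1, 2, 4, 6, 8 and 24 h and quantified by LC-MS/MS.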

The target of series [5] is T1, Glucagon-like peptide 1 receptor (Mus musculus, UniProt O35659).
T1 sequence (O35659 whole entry): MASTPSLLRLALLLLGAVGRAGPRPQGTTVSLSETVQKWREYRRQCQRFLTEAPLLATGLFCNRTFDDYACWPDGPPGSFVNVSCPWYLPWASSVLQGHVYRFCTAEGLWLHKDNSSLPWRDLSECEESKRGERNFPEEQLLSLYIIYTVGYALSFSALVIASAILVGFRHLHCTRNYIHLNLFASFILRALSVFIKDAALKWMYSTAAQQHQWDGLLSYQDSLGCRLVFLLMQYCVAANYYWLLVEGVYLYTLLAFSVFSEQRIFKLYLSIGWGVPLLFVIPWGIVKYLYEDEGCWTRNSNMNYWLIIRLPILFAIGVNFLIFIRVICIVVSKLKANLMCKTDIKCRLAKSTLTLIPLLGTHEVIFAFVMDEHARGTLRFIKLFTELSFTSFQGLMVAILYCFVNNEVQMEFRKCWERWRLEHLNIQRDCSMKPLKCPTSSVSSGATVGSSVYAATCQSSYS
The series is described as follows: Agonist activity at mouse GLP1R expressed in CHO cells assessed as stimulation of intracellular [3H]cAMP accumulation by scintillation proximity assay. It is filed as functional, cell-based. The essentials:
as §2

Series [6] deals with Mus musculus. The series is described as follows: Antidiabetic activity in insulin-resistant ob/ob mouse assessed as reduction in plasma glucose level at 300 nmol/kg, sc administered 30 mins before glucose infusion measured after 30 to 180 mins of glucose challenge by intraperitoneal glucose tolerance test. It is filed as functional, organism-based. The gist of the method: as §1

In a further series the test system is Canis familiaris. The series is described as follows: Tmin in Beagle dog at 67 ug/kg, sc by LC-MS/MS analysis. It is filed as ADME, organism-based, Canis lupus familiaris. The conditions noted are these: in vivo, 0.067 mg/kg.
In series [7] the test system is Mus musculus. Kind of series: Antidiabetic activity in insulin-resistant ob/ob mouse assessed as increase in plasma insulin level at 300 nmol/kg, sc administered 30 mins before glucose infusion measured after 60 mins of glucose challenge by intraperitoneal glucose tolerance test. Format: functional, organism-based. The gist of the method: as §1
A short description of series [8]: Half life in patient with type 2 diabetes at 2.5 to 25 nmol, iv administered as bolus dose. It is filed as ADME, organism-based. The following applies: human, in vivo.

Glucagon-like peptide 1 receptor (Homo sapiens, UniProt P43220), sequence (P43220 whole entry): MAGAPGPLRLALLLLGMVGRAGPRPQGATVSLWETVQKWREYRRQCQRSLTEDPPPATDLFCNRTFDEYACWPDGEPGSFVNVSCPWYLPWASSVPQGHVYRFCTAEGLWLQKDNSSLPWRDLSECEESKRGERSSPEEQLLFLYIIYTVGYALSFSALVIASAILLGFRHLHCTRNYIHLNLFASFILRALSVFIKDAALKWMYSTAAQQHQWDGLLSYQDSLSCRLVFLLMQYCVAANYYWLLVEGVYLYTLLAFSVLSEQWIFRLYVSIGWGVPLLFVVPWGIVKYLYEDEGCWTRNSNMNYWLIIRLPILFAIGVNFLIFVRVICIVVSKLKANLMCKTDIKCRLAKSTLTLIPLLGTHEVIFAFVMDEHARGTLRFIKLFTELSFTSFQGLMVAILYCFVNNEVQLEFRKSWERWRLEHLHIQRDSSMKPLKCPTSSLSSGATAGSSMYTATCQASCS

With `CCc1cc(OC)ccc1-c1ccc(C[C@H](NC(=O)[C@H](CC(=O)O)NC(=O)[C@H](CO)NC(=O)[C@@H](NC(=O)[C@](C)(Cc2c(F)cccc2F)NC(=O)[C@@H](NC(=O)CNC(=O)[C@H](CCC(=O)O)NC(=O)C(C)(C)NC(=O)[C@@H](N)Cc2cnc[nH]2)[C@@H](C)O)[C@@H](C)O)C(=O)N[C@@H](Cc2ccc(-c3ccccc3C)cc2)C(N)=O)cc1` (H-H[Aib]EGT[αMePhe(2,6-F2)]TSD[Bip(2'-Et-4'-OMe)][Bip(2'-Me)]-NH2), the MRT in series [1] amounted to 20 h. Further, the result with Mus musculus [2], in the series with Mus musculus [6] and with Mus musculus [7] was Active. Further, the results for the EC50 in series [3] and in series [5] were 0.12 nM and 0.8 nM, respectively. Besides, the Cmax in [4] is greater than 2000 nM. Moreover, the Tmin with Canis familiaris came to 24 h.
`CC[C@H](C)[C@H](NC(=O)[C@H](Cc1ccccc1)NC(=O)[C@H](CCC(=O)O)NC(=O)[C@H](CCCCN)NC(=O)[C@H](C)NC(=O)[C@H](C)NC(=O)[C@H](CCC(N)=O)NC(=O)CNC(=O)[C@H](CCC(=O)O)NC(=O)[C@H](CC(C)C)NC(=O)[C@@H](NC(=O)[C@H](CO)NC(=O)[C@H](CO)NC(=O)[C@@H](NC(=O)[C@H](CC(=O)O)NC(=O)[C@H](CO)NC(=O)[C@@H](NC(=O)[C@H](Cc1ccccc1)NC(=O)[C@@H](NC(=O)CNC(=O)[C@H](CCC(=O)O)NC(=O)[C@H](C)NC(=O)[C@@H](N)Cc1cnc[nH]1)[C@@H](C)O)[C@@H](C)O)C(C)C)[C@@H](C)O)C(=O)N[C@@H](C)C(=O)N[C@@H](Cc1c[nH]c2ccccc12)C(=O)N[C@@H](CC(C)C)C(=O)N[C@H](C(=O)N[C@@H](CCCCN)C(=O)NCC(=O)N[C@@H](CCCN=C(N)N)C(N)=O)C(C)C` gave a half-life in series [8] of 2 min. The EC50 in series [3] was found to be 0.034 nM.
